Screens: PubChem, several laboratories
The list is not random: actives were taken first. Their share in the collection is about 3.5%.
sEH inhibitor: soluble epoxide hydrolase inhibitors, primary screen, biochemical, human sEH; inhibition, % at 2 µM; AID 707, 2007; actives 0.34% (n = 91,000); Bifunctional epoxide hydrolase 2 (Homo sapiens), P34913; recombinant human sEH enzymatic activity assay; in the data active = inhibition above about 80%
HIV Rev-RRE inh: HIV-1 Rev-RRE binding inhibitors, primary screen, biochemical, FRET, protein-RNA interaction; P05866; Rev peptide-RRE RNA binding; inhibition, % at 8 µM; actives 0.79% (n = 97,000);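 active = inhibition above the screen-wide mean plus 3 SD, cut at about 35% in these data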;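 note: 0% = median DMSO wells and 100% = median Neomycin B control wells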
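Probe or stimulus: fluorescein-Rev peptide as binding partner; assay system: Cy5-tagged RRE RNA duplex with fluorescein-tagged Rev peptide; timing: 5 min compound–RNA preincubation, then 15 min with peptide, 25 °C; medium: HEPES pH 7.5 buffer with KCl, MgCl2, NaCl and EDTA; signal: fluorescein-to-Cy5 FRET, 480 nm excitation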
sEH act: soluble epoxide hydrolase activators, primary screen, biochemical, human sEH. activation, % at 2 µM. AID 717, 2007. actives 0.04% (n = 91,000). Bifunctional epoxide hydrolase 2 (Homo sapiens), P34913. purified human sEH enzymatic activity, activator screen; in the data active = activation above about 37%
ERb coact inh: inhibitors of ERβ-SRC1 coactivator interaction, primary screen, biochemical, TR-FRET, ERβ LBD, SRC-1 peptide; inhibition, % at 25.6 µM; actives 1.3% (n = 86,000); AID 633, 2007; TR-FRET ER-beta LBD / SRC1-Cy5 peptide binding; receptor agonist-loaded with 1 µM estradiol;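 active = compounds whose percent inhibition of the receptor-coactivator binding signal exceeds about 50% in the single-dose screen, limit read from the data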;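 note: 0% = receptor plus peptide wells without compound and 100% = peptide-only wells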
Target sequence (Q92731 whole entry, looked up, the tested form may be a part): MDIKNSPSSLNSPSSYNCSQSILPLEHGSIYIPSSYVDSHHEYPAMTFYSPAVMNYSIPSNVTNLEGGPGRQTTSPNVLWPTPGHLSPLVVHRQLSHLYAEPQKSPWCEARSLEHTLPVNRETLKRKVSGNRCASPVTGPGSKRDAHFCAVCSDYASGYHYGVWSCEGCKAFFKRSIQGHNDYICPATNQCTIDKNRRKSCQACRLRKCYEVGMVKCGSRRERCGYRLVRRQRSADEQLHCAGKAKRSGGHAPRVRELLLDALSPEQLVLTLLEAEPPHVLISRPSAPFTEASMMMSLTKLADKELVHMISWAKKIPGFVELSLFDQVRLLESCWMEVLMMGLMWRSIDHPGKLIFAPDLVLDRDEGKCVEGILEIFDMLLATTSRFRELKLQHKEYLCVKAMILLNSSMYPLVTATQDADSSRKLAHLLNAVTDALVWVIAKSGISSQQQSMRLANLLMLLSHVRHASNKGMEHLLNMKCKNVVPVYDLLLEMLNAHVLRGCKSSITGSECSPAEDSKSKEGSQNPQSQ
ERa SRC1 pot: enhancers of ERα–SRC-1 coactivator binding, primary screen, biochemical, TR-FRET, ERα LBD, low estradiol | Estrogen receptor (Homo sapiens), P03372 | TR-FRET ERalpha-LBD/SRC-Cy5 coactivator binding, 2 h; 100 = basal binding, no effect | coactivator binding (% of control), % at 25.6 µM | actives 1.3% (n = 86,000) | AID 639, 2007; in the data active = activity above about 200%;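 note: binding measured in presence of low estradiol as agonist stimulus; 0% = peptide alone without receptor and 100% = receptor with peptide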
ERa coact inh: ERα–SRC-1 coactivator interaction inhibitors, primary screen, biochemical, TR-FRET, ERα LBD, estradiol-bound. TR-FRET ER-alpha LBD / SRC-1 peptide. inhibition, % at 25.6 µM. actives 1.7% (n = 86,000). AID 629, 2007; in the data active = inhibition above about 50%;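 note: 0% = receptor plus peptide control and 100% = peptide only without receptor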
* marks the source's active call; other numbers are inactive results; . = no result given; [ ] = remark or other dose.

SMILES	sEH inhibitor	HIV Rev-RRE inh	sEH act	ERb coact inh	ERa SRC1 pot	ERa coact inh
Cc1oc(-c2ccccc2F)nc1CN1CCC(C(=O)NC2CCCc3ccccc32)CC1 (configuration not stated)	.	10.3	.	.	.	.
Cc1ccc(N(CC(=O)Nc2ccc3c(c2)OCCO3)S(=O)(=O)c2c(C)noc2C)cc1	7.5	5.2	-4.7	-7.3	103.8	-0.8
O=C(O)c1cccc(S(=O)(=O)Nc2ccc3oc(=O)sc3c2)c1	1.8	1.2	-0.3	51.7*[fluorescence artefact?]	44.3	41.7
Cc1cccn2c(=O)c3cc(C(=O)Nc4ccc(N(C)C)cc4)n(C)c3nc12	.	.	.	62.4*[fluorescence artefact?]	22.1	96.0*[fluorescence artefact?]
CN(C)/C=C/C(=O)c1ccc(Cl)cc1	4.6	3.9	-2.7	.	.	.
COc1cc(NC(=O)c2noc3c2CCC3)c(OC)cc1Cl	.	.	.	86.5*[fluorescence artefact?]	24.5	87.9*[fluorescence artefact?]
CCOC(=O)C1CCN(C(=O)C2CCCCC2)CC1	3.3	-0.1	-0.4	8.6	102.0	0.6
COc1ccc(-c2nnn(CC(=O)Nc3sc4c(c3C#N)CCCC4)n2)cc1	-11.3	-1.2	10.6	24.1	114.6	50.9*[fluorescence artefact?]
CCCCN(CCCNC(=O)c1ccc2nc(N3CCOCC3)sc2c1)Cc1ccccc1	20.0	4.0	-21.0	-8.2	97.7	-2.0
CC(C)(C)NC(=O)C(c1ccncc1)N(C(=O)Cn1nnc(-c2cccs2)n1)C1CCCCC1 (configuration not stated)	-0.7	9.5	4.3	0.8	107.5	-4.9
CCN(CC)S(=O)(=O)c1cccc(-c2nc3n(n2)Cc2ccccc2-3)c1	-17.5	10.5	17.0	11.3	160.8	4.1
COc1ccc(N(C(=O)c2ccc(S(=O)(=O)N3CCOCC3)cc2)C2C=CS(=O)(=O)C2)cc1 (configuration not stated)	3.3	0.5	-4.5	3.3	124.3	-4.5
Cc1csc(SCC(=O)c2cc(C)n(Cc3cccs3)c2C)n1	-6.5	8.6	6.8	-8.9	73.0	-3.6
O=C/C(=C\Nc1ccccn1)c1nc2cc(Cl)ccc2o1	7.8	15.7	-8.5	28.0	102.3	65.9*[fluorescence artefact?]
O=C(NCC1CCCC(CNC(=O)N2CCc3ccccc32)C1)N1CCc2ccccc21 (configuration not stated)	92.4*	3.9	-92.5	.	.	.
O=c1cc2c(nn1Cc1c(Cl)cccc1Cl)-c1ccccc1CC2	-2.0	4.5	0.3	4.9	111.9	0.1
CCOC(=O)CC(=O)CSc1nc(-c2cccnc2)ccc1C#N	5.9	88.1*[fluorescence artefact?]	-4.7	43.4	93.0	17.2
Nc1c(N2CCOCC2)cc(Cl)c2nonc12	3.5	-1.0	-4.0	-5.4	91.4	-10.9
CCOc1ccccc1N1CCN(S(=O)(=O)c2ccc3c4c(cccc24)C(=O)N3)CC1	7.3	2.8	-5.4	55.6*[fluorescence artefact?]	55.4	38.8
O=S(=O)(Nc1nccs1)c1cc(Cl)ccc1Cl	2.3	15.9	0.7	51.2*	51.2	55.9*
N#Cc1c(N)nc(SCc2ccccn2)c(C#N)c1-c1cccs1	7.2	14.4	-4.6	26.7	373.2*[fluorescence artefact?]	21.6
Cc1cc(C)n2c(SC/C(O)=C(\C#N)c3nc4ccccc4[nH]3)nnc2n1	2.5	27.9	-4.4	68.8*[fluorescence artefact?]	0.3	96.8*[fluorescence artefact?]
c1ccc(-c2nnc(CN3CCCc4ccccc43)o2)cc1	6.1	83.5*[fluorescence artefact?]	-5.9	0.9	95.8	1.4
COc1ccc(NC(=O)Cn2c(-c3ccccc3)cn(-c3ccc(C)cc3)c2=O)cc1	-6.4	0.7	8.7	4.2	200.9*	4.9
COc1ccccc1C1=NN(C(=S)Nc2ccccc2)C(c2ccco2)C1 (configuration not stated)	3.6	4.8	-3.9	.	.	.
